Rows were chosen to be rich in hits. Some 2.8% of all compounds tested hit in one or more screens of this group.
dFosB act: mouse delta FosB homodimer activation; P13346; purified delta FosB, TAMRA-CDK5 oligo fluorescence polarization; percent of positive-control signal above neutral wells; activation, % at 25 µM; hit rate 0.99% among 340,000; AID 493131;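 active means mean activation above about 17%, with every replicate also reaching it, limit read from the data, passing the limit was not always enough; inconclusive means only one of the two conditions met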
Target sequence (P13346 whole entry, looked up): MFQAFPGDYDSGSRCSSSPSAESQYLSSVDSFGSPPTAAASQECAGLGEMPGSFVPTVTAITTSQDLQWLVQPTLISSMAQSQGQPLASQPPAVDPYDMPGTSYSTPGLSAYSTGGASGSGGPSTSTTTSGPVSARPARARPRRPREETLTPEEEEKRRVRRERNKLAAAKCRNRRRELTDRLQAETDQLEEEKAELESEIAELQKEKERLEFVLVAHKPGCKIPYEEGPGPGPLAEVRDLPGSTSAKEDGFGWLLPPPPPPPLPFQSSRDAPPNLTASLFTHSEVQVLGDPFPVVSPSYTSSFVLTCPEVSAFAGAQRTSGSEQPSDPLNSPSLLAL
CAL PDZ FP-1: inhibitors of human CAL PDZ peptide binding. purified CAL PDZ, TMR-peptide fluorescence polarization, 1 h. inhibition, % at 24.9 µM. hit rate 0.92% among 300,000;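 active means mean inhibition of at least 30% with at least half of replicates also reaching 30%; inconclusive means no clear call, values can overlap the other calls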
SR-BI DiI-HDL act: activators of SR-BI mediated HDL lipid uptake; activation, % at 12.5 µM; CHO ldlA[mSR-BI] cells, DiI-HDL uptake fluorescence, 3 h; 100 = double the neutral-control signal; hit rate 0.096% among 320,000;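 active means mean replicate activation of at least 60% and every replicate at or above 60%; inconclusive means mean or all-replicate condition met, but not both; inactive means mean below 60% and not all replicates reaching 60%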
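System: CHO ldlA[mSR-BI] cells / Medium: HEPES-buffered (25 mM, pH 7.4) F12 plus 0.5% BSA / Probe or stimulus: labelled HDL, 10 µg/mL / Doses: single compound concentration, delivered by pin transfer / Schedule: 3 h, 37 °C / Measured by: DiI fluorescence, bottom read / Measure: cell-associated DiI fluorescence as measure of HDL uptake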
CAL PDZ FP-2: human CAL PDZ-peptide interaction inhibition; AID 504414; Q9HD26; hit rate 0.02% among 330,000; purified CAL PDZ, TMR-peptide fluorescence polarization, 1 h; inhibition, % at 20 µM;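 active means highest replicate inhibition of at least 40%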
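Test system: tagged CAL PDZ domain / Buffer or medium: sodium phosphate/NaCl buffer pH 7.4 with TCEP, IgG, Thesit / Reagent: TMR-labelled reporter peptide T*-PRC34 bound in PDZ groove / Compound dosing: single point, 20 µM / Schedule: 1 h incubation at room temperature before polarization reading / Technique: fluorescence polarization (mP) / Benchmarks: unlabelled peptide, DMSO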
SR-BI DiI inh: inhibitors of mouse SR-BI mediated HDL lipid uptake; AID 488896; ldlA[mSR-BI] CHO cells, DiI-HDL uptake fluorescence, 3 h; inhibition, % at 12.5 µM; hit rate 0.96% among 320,000; Q61009;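 active means mean replicate inhibition of at least 70% and a set share of replicates each scoring 70 or more; inconclusive means meets just one of the two criteria; inactive means fails both criteria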
Large screens that a line does not name were inactive.

Cc1cccc(NC(=O)CSc2nc3ccccc3c(=O)n2CC2CCCO2)c1 (stereo not drawn)	SR-BI DiI inh 79.9
COc1cc(C(=O)OC(C)C(=O)NC(=O)NC2CCCCC2)ccc1OC(F)F (stereo not drawn)	none
CC1CCCCN1CC(O)COCc1ccccc1 (stereo not drawn)	none
Cc1ccc(C(=O)COC(=O)c2ccc(O)cc2)cc1	none
Cc1cc(=O)oc2c3c(cc(OCC(=O)NCc4ccccc4)c12)OC(C)(C)CC3	SR-BI DiI inh 80
COc1ccc(NC(=O)CO/N=C/C(=O)Nc2ccccc2C)c([N+](=O)[O-])c1	none
O=C(NNC1=C(C(=O)C(F)(F)F)CCC1)c1cccc(Cl)c1	SR-BI DiI inh 80.2
O=C(/C=C/NNC(=O)c1ccccc1)c1ccccc1	SR-BI DiI inh inconclusive
CCn1c(=O)c2cc(C(=O)NCc3cccs3)sc2c2ccccc21	SR-BI DiI inh 71
COc1ccc(/C(C)=N\Nc2nc(-c3ccccc3)cc(=O)[nH]2)cc1	SR-BI DiI inh 72.7
Cc1ccc(Oc2ccc(S(=O)(=O)N3CCOCC3)cc2C(N)=O)cc1C	none
Cc1cccc2c1nc(-c1ccccc1)n1cnnc21	SR-BI DiI-HDL act 853.8 (no result: CAL PDZ FP-2)
COc1ccc(NC(=O)c2cc(-c3ccc(C)o3)nc3ccccc23)cc1OC	SR-BI DiI inh 83 (no result: CAL PDZ FP-2)
COc1ccc(NC(=O)c2cc3ccccc3cc2OC)cc1OC	SR-BI DiI inh 70
Cc1ccc(C)c(NC(=O)CN(C)C(=O)C2CCN(C(=O)Nc3ccccc3)CC2)c1	none
C(=C\c1nnc2c3ccccc3ncn12)/c1ccccc1	none
COc1ccc(Cl)cc1CNCCCSc1ncccn1	none (no result: SR-BI DiI-HDL act, SR-BI DiI inh)
Cc1ccccc1/C=C/c1nc2ccccc2c(=O)n1Cc1ccccc1	none
O=C(COC(=O)/C=C/c1ccc(Cl)c(Cl)c1)NC1CCCC1	none
Cc1cccc2c1nc(-c1ccccc1)n1nnnc21	none (no result: CAL PDZ FP-2)
NC1=C(c2ccc([N+](=O)[O-])cc2)C(=O)CO1	none
Cc1nc(-c2cccc(NC(=O)c3ccc(Br)o3)c2)cs1	none
CCCC(=O)Nc1nnc(S(=O)(=O)N(C)Cc2ccco2)s1	none
O=C(C1=C(O)C(=O)N(CCN2CCOCC2)C1c1ccccc1)c1cccs1 (stereo not drawn)	CAL PDZ FP-1 31.5
Cc1nc(NC(=O)c2ccccc2)sc1Cc1ccc2c(c1)OCO2	none
COc1cc(N=Nc2ccc(C(=O)N(C)C)cc2)c(C)cc1N	none (no result: CAL PDZ FP-1)
O=C(Nc1ccc(Cl)cc1)c1cc(Br)ccc1OCC(=O)N1CCOCC1	SR-BI DiI inh 82
CC(Sc1nnnn1C)C(=O)Nc1ccc2c(c1)OCCO2 (stereo not drawn)	CAL PDZ FP-1 44
CCN1C(=O)c2ccccc2S(=O)(=O)c2ccc(C(=O)NCCOC)cc21	none
O=[N+]([O-])c1ccc2[nH]nc(-c3ccccc3)c2c1	none
CC(C)(Oc1ccc(Cl)cc1)C(=O)OCC(=O)N1CCN(c2ccccc2)CC1	none (no result: CAL PDZ FP-1)
O=C(Nc1cccc(-c2csc(Nc3ccc(Cl)cc3)n2)c1)c1ccccc1	SR-BI DiI inh 98
CCOc1ccccc1NC(=O)Cn1nnc(C(=O)Nc2ccccc2Cl)c1N	none
CCCCCCCCOC(=O)c1cc([N+](=O)[O-])c(Sc2ncnc3nc[nH]c23)c([N+](=O)[O-])c1	SR-BI DiI inh 76.6
COCCn1c(SCC(=O)Nc2c(C)n(C)n(-c3ccccc3)c2=O)nc2ccccc2c1=O	none
Cc1cccc(CC(=O)NCC(=O)NCc2cc(=O)n(C)c(=O)n2C)c1	CAL PDZ FP-1 62
CC(C)(C)OC(=O)NCC1CCC(C(=O)NC[C@H](CC(=O)O)c2ccc(Cl)cc2)CC1 (stereo partly drawn)	none
Cc1ccc2c(CC(=O)N3CCN(S(=O)(=O)c4ccc5c(c4)OCCO5)CC3)coc2c1	CAL PDZ FP-1 58
CCN1C(=O)[C@@H]2[C@@H](c3ccc(SC4CCCCC4)c(OC)c3)N3CCCC[C@@]3(C(=O)OC)[C@@H]2C1=O	none
O=C(O)CCCC(=O)Nc1ccc2c(c1)oc1ccccc12	none (no result: SR-BI DiI-HDL act, SR-BI DiI inh)
OC(COCCC12CC3CC(CC(C3)C1)C2)CN1CCCC1 (stereo not drawn)	none
COc1cc([N+](=O)[O-])ccc1NC(=O)Nc1nc2c(s1)CCCC2	SR-BI DiI inh 72
Cc1ccc(S(=O)(=O)N2CCOCC2)cc1C(=O)OCC(=O)N1CCc2ccccc2C1	SR-BI DiI inh 76.2
O=C(Nc1ccccc1Cl)c1ccc2c(c1)N(Cc1ccc(F)cc1)C(=O)CS2=O (stereo not drawn)	SR-BI DiI inh 82.2
Cc1ccc(C(=O)CCC(=O)NC2CCCC(C)C2C)cc1 (stereo not drawn)	CAL PDZ FP-1 90.5
O=C(N/N=C/c1c[nH]c2ccccc12)c1cc(-c2ccc3ccccc3c2)n[nH]1	SR-BI DiI inh 72.7
COc1ccc(NC(=O)O/N=C/c2ccccc2)cc1	dFosB act 16
CN(CC(=O)Nc1ccc(F)c(F)c1F)C(=O)C1=NN(c2ccccc2)C(=O)CC1	CAL PDZ FP-1 31
COc1ccc(C(=O)NNC(=O)c2cc3ccccc3cc2O)cc1	SR-BI DiI inh 115 (no result: CAL PDZ FP-1)
Cc1ccc(-c2nnc(N3CCCCCC3)c3ccccc23)cc1	none (no result: CAL PDZ FP-1, SR-BI DiI-HDL act, SR-BI DiI inh)
CCOc1ccc(C(=O)COC(=O)c2cc([N+](=O)[O-])ccc2N2CCOCC2)cc1	SR-BI DiI inh 79.3
COc1ccc(NC(=O)c2sc3nc(N4CCCC4)c4c(c3c2N)CC(C)(C)OC4)cc1	SR-BI DiI inh 72.6
CSc1ccccc1C(=O)Nc1ccc2c(c1)CCC2	CAL PDZ FP-1 68.1
CC12CCC(=O)N1C(C(=O)N1CCN(c3cccc(Cl)c3)CC1)CS2 (stereo not drawn)	CAL PDZ FP-1 80
COc1ccc(S(=O)(=O)N2CCOC2CNC(=O)C(=O)NCc2ccncc2)cc1 (stereo not drawn)	CAL PDZ FP-1 active
COc1ccc(NC(=O)n2ncc3c(C)cccc32)cc1	CAL PDZ FP-1 62 (no result: CAL PDZ FP-2)
COc1cccc(C(N)=O)c1OC(=O)Cc1ccccc1F	none
CCOc1ccc(NC(=O)CN(C)C(=O)C2CC(=O)N(c3cccc(SC)c3)C2)cc1OCC (stereo not drawn)	SR-BI DiI inh 72.1
CCOC(=O)c1c(C)[nH]c(C)c1S(=O)(=O)N(C)CC(=O)Nc1cccc(C)c1	none
CCC1Sc2ccc(S(=O)(=O)CCC(=O)Nc3c(Cl)cc(OC)cc3OC)cc2NC1=O (stereo not drawn)	none
CN(C)CCN(C(=O)c1ccc2ccccc2c1)c1nc2ccc(Br)cc2s1	none

Screening results deposited in PubChem BioAssay by Broad Institute.
